{"source": "paper PMC12217349", "about": "(Scientific Reports, 2025)", "molecules": {"B1": {"name": "simtuzumab: an allosteric LOXL2 selective antibody (antibody, chains of the INN, looked up, V domains shown)", "VH": "QVQLVQSGAEVKKPGASVKVSCKASGYAFTYYLIEWVRQAPGQGLEWIGVINPGSGGTNYNEKFKGRATITADKSTSTAYMELSSLRSEDTAVYFCARNWMNFDYWGQGTTVTVSS", "VL": "DIVMTQTPLSLSVTPGQPASISCRSSKSLLHSNGNTYLYWFLQKPGQSPQFLIYRMSNLASGVPDRFSGSGSGTDFTLKISRVEAEDVGVYYCMQHLEYPYTFGGGTKVEIK"}}, "key": {"[1]": {"test_system": "myocardial infarction (MI) mouse model", "experiment": "Myocardial infarction", "type": "in vivo, Male C57BL/6J mice", "settings": "MI mice; daily oral gavage 28 days; SNT-5382 14 mg/kg, losartan 15 mg/kg", "procedure,_shortened": "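Male C57BL/6J mice, 10–11 weeks, were anaesthetised with ketamine 100 mg/kg and xylazine 10 mg/kg under ventilation. The left coronary artery was permanently ligated; shams had no occlusion. Mice with fractional shortening of 10–40% at 24 h were included. Daily oral gavage for 4 weeks: test compound 14 mg/kg (free base), losartan 15 mg/kg or water vehicle; blinded.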"}, "[2]": {"test_system": "bone marrow collagen fibrosis", "settings": "myelofibrosis patients treated for 9 months; cited from earlier work"}, "LOXL2": {"test_system": "LOXL2", "settings": "cited from earlier work"}}}
{"molecule": "CCCCc1nc(Cl)c(CO)n1Cc1ccc(-c2ccccc2-c2nn[nH]n2)cc1", "note": "[losartan, Losartan]", "values": [{"measurement": "hypertrophy: left ventricular end-systolic diameter (LVESD)", "setting": "[1]", "result": "no significant effect"}]}
{"molecule": "NCc1cc(Oc2cccc(C(=O)N3C[C@@H](O)[C@H](F)C3)c2)nc(C(F)(F)F)c1", "note": "[GB2064]", "values": [{"measurement": "patients with reduced bone marrow collagen fibrosis grade", "setting": "[2]", "result": 60, "unit": "%"}]}
{"molecule": "B1", "values": [{"measurement": "inhibition of LOXL2 enzymatic activity", "setting": "LOXL2", "result": "did not inhibit the enzymatic activity of LOXL2"}]}
